The target of data set [1] is Tryptophan 2,3-dioxygenase (Homo sapiens) (UniProt P48775). The experiment in a line: Inhibition of IFN-gamma-induced human TDO2 transfected in HeLa cells at 10 times IDO1 IC50 concentration using L-tryptophan as substrate incubated for 24 hrs relative to control. The class given is cell-based. The essentials:
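HeLa cells transfected for 24 h with a human TDO2 plasmid, then reseeded at 5 × 10^3/well. After 6 h, IFN-γ and compounds added in medium with […] for 24 h. Supernatant treated with 6.1 N TCA at 50 °C for 30 min and centrifuged; kynurenine read with p-dimethylaminobenzaldehyde at 480 nm.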

In data set [2] the target is Indoleamine 2,3-dioxygenase 1 (Homo sapiens, UniProt P14902). Put plainly: Inhibition of IDO1 in IFN-gamma stimulated human HeLa cells assessed as reduction in kynurenine production using L-tryptophan as substrate incubated for 24 hrs. The data set is classed as cell-based.
Data set [3] can be described thus: Cytotoxicity against human HeLa cells assessed as survival rate at 30 uM incubated for 24 hrs by MTT assay relative to control. The conditions noted are these: read-out: Activity. The data set is classed as cell-based. In general terms: Formazan colour is commonly taken as a measure of viable cells.
In a further data set the test system is HeLa. The experiment in a line: Effect on IDO1 expression in IFN-gamma-stimulated human HeLa cells at 3 times IDO1 IC50 for 24 hrs by western blot analysis. The data set is classed as functional, cell-based. The essentials: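 HeLa cells (2 × 10^5/well) exposed to human IFN-γ 100 ng/mL with or without compound for 24 h. Lysis in 50 mM Tris-HCl pH 8.0 with detergents and protease inhibitors, then 10% SDS-PAGE and PVDF transfer. Membrane blocked with 5% milk and probed with anti-IDO antibody and HRP secondary; band intensity quantified.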

Data set [4] has as its target Indoleamine 2,3-dioxygenase 1 (Mus musculus) (UniProt P28776). The experiment in a line: Reversal of IDO1-mediated immunosuppression in mouse CT26 co-cultured with T-cells assessed as increase in IFN-gamma production measured after 48 hrs by ELISA relative to control. In short, it runs like this: (§1)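 CT26 cells (1 × 10^5/well) exposed to compound ([…]) in medium with […] for 48 h. BALB/c splenic T cells resuspended in a 1:1 mix of this supernatant and RPMI/10% FBS with […] for 48 h. IFN-γ measured by ELISA; proliferation by MTT (1 mg/mL, 4 h, 37 °C, DMSO, 570 nm). Three replicate wells, mean ± SEM.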
A general note: In an ELISA, binding on a coated surface is turned into a signal by an enzyme label.

For data set [5] the target is unchanged. Put plainly: Reversal of IDO1-mediated immunosuppression in mouse CT26 co-cultured with T-cells assessed as increase in T cell proliferation measured after 48 hrs by MTT assay. In short, it runs like this:
as §1

The target is the same in data set [6]. The experiment in a line: Reversal of IDO1-mediated immunosuppression in mouse CT26 co-cultured with T-cells assessed as ConA- stimulated differentiation of Treg cells at 0.3 uM measured after 48 hrs by FOXP3-APC based flow cytometry analysis (reference value: 11.4 %).
Data set [7] has as its system CT26. Put plainly: Antitumor activity against mouse CT26 cells xenografted in BALB/c mouse assessed as decrease in tumour growth at 50 mg/kg, po via gavage for 17 days by vernier caliper method. The class given is functional, organism-based.
For data set [8], the system named is CT26. The experiment in a line: Antitumor activity against mouse CT26 cells xenografted in BALB/c mouse assessed as decrease in tumour weight at 50 mg/kg, po via gavage for 17 days by vernier caliper method relative to control. The data set is classed as functional. The following applies: 408 h.
Data set [9] in a line: Toxicity in BALB/c mouse xenografted with mouse CT26 cells assessed as effect on body weight at 50 mg/kg, po via gavage for 17 days and measured at day 17. The data set is classed as organism-based. The conditions noted are these: in vivo, 408 h.
Data set [10] has as its system CT26. The experiment in a line: Antitumor activity against mouse CT26 cells xenografted in immunodeficient BALB/c nude mouse assessed as reduction in tumour growth at 50 mg/kg, po via gavage for 10 days by vernier caliper method. The class given is functional, organism-based. In short, it runs like this: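 BALB/c nude mice carrying subcutaneous CT26 tumors (1 × 10^6 cells, armpit). Randomized 3 days post-implant into vehicle or treatment groups (n = 6). Oral gavage given on days 1–10; 5-Fu served as reference. Tumor volume and body weight recorded, and tumors weighed after sacrifice.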

Data set [11] concerns Mus musculus. Put plainly: Induction of apoptosis in BALB/c mouse xenografted with CT26 cells assessed as cell shrinkage at 50 mg/kg via oral gavage for 17 days by H&E staining based analysis. The data set is classed as functional, organism-based. In short, it runs like this:
(§2)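 Tumor tissue from the 17-day CT26/BALB/c gavage study stained with hematoxylin and eosin. Nuclei, cytoplasm and cell morphology assessed by microscopy.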

In data set [12] the test system is Mus musculus. Put plainly: Induction of apoptosis in BALB/c mouse xenografted with CT26 cells assessed as nuclear chromatin condensation at 50 mg/kg via oral gavage for 17 days by H&E staining based analysis. The class given is functional, organism-based. The essentials: as §2
Data set [13] relates to Mus musculus. Put plainly: Induction of apoptosis in BALB/c mouse xenografted with CT26 cells assessed as nuclear chromatin margination at 50 mg/kg via oral gavage for 17 days by H&E staining based analysis. The class given is functional, organism-based. The essentials: as §2
For data set [14], the system named is Mus musculus. Put plainly: Induction of apoptosis in BALB/c mouse xenografted with CT26 cells assessed as decrease in PCNA expression at 50 mg/kg via oral gavage for 17 days by immunohistochemistry analysis. The class given is functional, organism-based. In short, it runs like this:
(§3)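 Paraffin sections of CT26 tumors from the 17-day BALB/c study. Sections deparaffinized, rehydrated and treated with 2% H2O2. Blocked with 3% goat serum, then incubated 2 h at room temperature with the specific primary antibody. Detection with streptavidin-HRP for 40 min and DAB, hematoxylin counterstain, microscopic imaging.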

Data set [15] deals with Mus musculus. The experiment in a line: Induction of apoptosis in BALB/c mouse xenografted with CT26 cells at 50 mg/kg via oral gavage for 17 days by TUNEL assay. The class given is functional, organism-based. The essentials: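 TUNEL staining of tumor sections from the 17-day CT26/BALB/c study. Apoptotic nuclei scored by fluorescence microscopy under a FITC filter (green).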

Data set [16] concerns Mus musculus. The experiment in a line: Increase in infiltrating CD8-positive T cells in BALB/c mouse xenografted with CT26 cells at 50 mg/kg via oral gavage for 17 day by immunohistochemical analysis. The class given is functional, organism-based. The essentials:
as §3

Data set [17] has as its system Mus musculus. The experiment in a line: Increase in IFN-gamma expression in BALB/c mouse xenografted with CT26 cells at 50 mg/kg via oral gavage for 17 day by immunohistochemical analysis. The data set is classed as functional, organism-based. In short, it runs like this:
as §3

For data set [18], the system named is Mus musculus. Put plainly: Decrease in FOXP3-postive T cells in BALB/c mouse xenografted with CT26 cells at 50 mg/kg via oral gavage for 17 day by immunohistochemical analysis. The class given is functional, organism-based. The essentials:
as §3

Data set [19] relates to Mus musculus. The experiment in a line: Increase in Granzyme B expression in BALB/c mouse xenografted with CT26 cells at 50 mg/kg via oral gavage for 17 day by immunohistochemical analysis. The data set is classed as functional, organism-based. In short, it runs like this: as §3
The target of data set [20] is Indoleamine 2,3-dioxygenase 1 (Mus musculus) (UniProt P28776). The experiment in a line: Reversal of IDO1-mediated immunosuppression in mouse CT26 co-cultured with T-cells assessed as increase in IFN-gamma production measured after 48 hrs by ELISA. The essentials:
as §1

Data set [21] has as its system CT26. Put plainly: Antitumor activity against mouse CT26 cells xenografted in immunodeficient BALB/c nude mouse assessed as reduction in tumour growth at 25 mg/kg, ip administered every two days for 17 days and measured at day 17 by vernier caliper method. The data set is classed as functional, organism-based.

Activity calls are given as the source filed them. The rule behind the calls is not given here. Some results are limits rather than exact numbers.

Chain of Indoleamine 2,3-dioxygenase 1 (Mus musculus) (P28776 whole entry, looked up): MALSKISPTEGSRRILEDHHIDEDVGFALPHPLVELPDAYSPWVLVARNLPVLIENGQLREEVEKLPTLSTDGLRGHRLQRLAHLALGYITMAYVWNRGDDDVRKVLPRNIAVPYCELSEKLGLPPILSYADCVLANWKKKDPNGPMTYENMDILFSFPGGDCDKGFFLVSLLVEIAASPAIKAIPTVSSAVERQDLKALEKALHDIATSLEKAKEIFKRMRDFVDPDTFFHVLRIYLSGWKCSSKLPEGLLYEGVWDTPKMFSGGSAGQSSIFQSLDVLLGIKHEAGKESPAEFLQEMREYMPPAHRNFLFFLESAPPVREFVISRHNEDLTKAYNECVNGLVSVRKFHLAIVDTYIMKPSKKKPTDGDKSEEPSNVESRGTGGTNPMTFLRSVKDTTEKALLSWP
Chain of Indoleamine 2,3-dioxygenase 1 (P14902 whole entry): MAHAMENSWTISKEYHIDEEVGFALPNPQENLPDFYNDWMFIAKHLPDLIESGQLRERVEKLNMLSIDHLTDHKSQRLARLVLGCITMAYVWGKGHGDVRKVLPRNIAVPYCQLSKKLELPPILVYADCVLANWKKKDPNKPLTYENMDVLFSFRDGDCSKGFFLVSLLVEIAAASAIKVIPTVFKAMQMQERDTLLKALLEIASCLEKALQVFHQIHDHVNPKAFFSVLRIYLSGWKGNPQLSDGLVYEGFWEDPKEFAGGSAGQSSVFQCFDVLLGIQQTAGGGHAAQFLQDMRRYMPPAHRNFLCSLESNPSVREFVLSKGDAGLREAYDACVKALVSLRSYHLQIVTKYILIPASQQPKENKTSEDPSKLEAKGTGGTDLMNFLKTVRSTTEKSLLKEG
Chain of Tryptophan 2,3-dioxygenase (Homo sapiens) (P48775 whole entry, looked up): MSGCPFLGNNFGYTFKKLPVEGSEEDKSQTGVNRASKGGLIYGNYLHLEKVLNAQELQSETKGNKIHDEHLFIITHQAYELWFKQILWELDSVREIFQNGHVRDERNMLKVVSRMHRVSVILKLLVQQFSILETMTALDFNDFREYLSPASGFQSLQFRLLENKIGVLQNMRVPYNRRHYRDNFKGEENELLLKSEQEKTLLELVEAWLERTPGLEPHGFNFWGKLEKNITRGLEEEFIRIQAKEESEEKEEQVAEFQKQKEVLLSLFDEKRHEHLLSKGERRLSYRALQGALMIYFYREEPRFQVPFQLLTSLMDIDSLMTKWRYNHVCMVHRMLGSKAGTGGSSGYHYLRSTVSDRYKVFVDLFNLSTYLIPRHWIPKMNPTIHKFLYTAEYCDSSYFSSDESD

Compound `O=C(Cc1ccccc1)N/N=C/c1c(O)ccc2cc([N+](=O)[O-])ccc12` registered an inhibition in data set [1] of less than 20%. Further, in data set [2], the 50% inhibitory concentration (IC50) was found to be 4.8 µM. Moreover, the viability at 24 h, 30 µM in [3] was found to be 108%. Moreover, the outcome in the data set on HeLa was inactive.
As for `OC(CC1c2ccccc2-c2cncn21)C1CCCCC1` (stereo unspecified), the inhibition in data set [1] is less than 20%.
In data set [1], `CCC(Nc1ccc(Cl)cc1C)C(=O)N/N=C/c1ccccc1` (stereo unspecified) yielded an inhibition of less than 20%. The fold change (FC) in data set [4] came to 2. The outcome (in data set [5]; in the data set on Mus musculus [11]; with Mus musculus [12]; in the data set on Mus musculus [13]; with Mus musculus [14]; in the data set on Mus musculus [15]) was Active. Moreover, the result in the data set on Mus musculus [16], with Mus musculus [17], with Mus musculus [18] and in the data set on Mus musculus [19] was Active. The Activity is 5.9% in data set [6] and “Non-Toxic” in [9]. Moreover, the inhibition entry in the data set with CT26 [7] was “Active”. For the same compound, in the data set with CT26 [8], the inhibition in vivo at 50 mg/kg turned out to be 36%. Besides, the result in the data set with CT26 [10] and with HeLa was inactive.
With `NS(=O)(=O)NCCNc1nonc1/C(=N/O)Nc1ccc(F)c(Br)c1`, the inhibition in data set [1] was less than 20%.
Turning to `CCC(Nc1ccc(Cl)cc1C)C(=O)N/N=C/c1c(O)ccc2ccccc12` (stereo unspecified), the IC50 in data set [2] stood at 2.1 µM. Moreover, the viability at 24 h, 30 µM in data set [3] worked out at 105%. Also, the outcome in [5] was Active. Moreover, in data set [6], the Activity stood at 6.7%. Besides, in the data set with HeLa, the outcome was inactive.
For the compound `CCC(Nc1ccc(Cl)cc1C)C(=O)N/N=C/c1ccccc1O` (stereo unspecified), the inhibition in [1] is less than 20%. For the same compound, the result with HeLa was inactive.
For the compound `COc1ccc(NC(=O)Cn2cnc3scc(-c4ccc(C)cc4)c3c2=O)cc1`, in data set [1], the inhibition is less than 20%. The IC50 in data set [2] turned out to be 3.2 µM. In [3], the viability at 24 h, 30 µM amounted to 107%. For the same compound, the result (in data set [5]; in data set [20]; in the data set with Mus musculus [11]; in the data set on Mus musculus [12]; in the data set with Mus musculus [13]) was Active. Besides, the Activity in [6] came to 10.8%. Also, the inhibition result with CT26 [7] is “Active”. The outcome with HeLa was inactive.
For the compound `Oc1ccccc1CN1CCCC(c2n[nH]cc2-c2ccc(Cl)cc2)C1` (stereo unspecified), in [2], the concentration for half-maximal inhibition (IC50) was 18.6 µM. Moreover, the viability at 24 h, 30 µM in data set [3] is 101%.
Take `CCOc1ccc(/C=N/NC(=O)c2c(O)ccc3ccccc23)cc1`: in [2], the IC50 is 27.3 µM. Further, in data set [3], the viability at 24 h, 30 µM is 112%.
Turning to `O=c1[nH]cc(F)c(=O)[nH]1`, the result in the data set on CT26 [21] was Active.
With `O=C(Cn1cnc2scc(-c3ccccc3)c2c1=O)NC(=O)Nc1ccccc1`, the IC50 in data set [2] was more than 30 µM. Moreover, the viability at 24 h, 30 µM in [3] was 85%.
The corresponding values for `O=C(N/N=C/c1c(O)ccc2ccccc12)Nc1ccccc1` are more than 30 µM and 102%.

For orientation: inhibition means the relative decrease from the control value, in per cent. As usually defined, the IC50 is the concentration needed to halve the response being measured. What is called inhibition in vivo is the relative decrease from the control value, in per cent.

Source of the values: ChEMBL document CHEMBL4406863, “Effective Virtual Screening Strategy toward heme-containing proteins: Identification of novel IDO1 inhibitors” (Eur J Med Chem, 2019).
